Experimental findings from the array DNA melting data of Ke et al. (doi:10.1101/2024.01.08.574731) are described below.

Data set [1] in a line: folding enthalpy; higher = less favourable; fluorescence melt of hairpins on a sequencing array, two-state fit. Conditions: sodium 0.088 M. In short, it runs like this: (§1)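 Cy3 signals were normalised both to pre-quench Cy3 and to control constructs. They came from library hairpins carrying annealed Cy3 and quencher oligos on a sequenced MiSeq flow cell, imaged in 50 mM Na-HEPES pH 8.0, 25 mM NaCl, in 2.5 °C steps up to 60 °C. Bootstrapped two-state fits gave melting temperature and folding enthalpy, and four replicates were combined by inverse variance. Fitted temperatures were then raised by 9.35 °C to match UV melts.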

Data set [2] in a line: melting temperature; fluorescence melt of hairpins on a sequencing array, two-state fit, raised by 9.35 °C to match UV melts. Conditions: sodium 0.088 M. In short, it runs like this: as §1

For the sequence GATCGTCAGGACGATC ((((((....)))))), in data set [1], the folding enthalpy was -45.6 kcal/mol. Besides, in data set [2], the Tm came out at 58.3 °C.
The like results for GATCGTCCACACGATC ((((((....)))))) were, in that order, -34.7 kcal/mol and 53.9 °C.
As for GATCGTCCGGACGATC ((((((....)))))), in data set [1], the folding enthalpy was -52.6 kcal/mol. In addition, the Tm in data set [2] came out at 62.8 °C.
On the same counts, the results for GATCGTCGAAACGATC ((((((....)))))) are -38.3 kcal/mol and 53.5 °C.
With GATCGTCGAACGATC ((((((...)))))), the folding enthalpy in data set [1] is -33.9 kcal/mol. For the same sequence, in data set [2], the Tm was 53.1 °C.
On the same counts, the results for GATCGTCGACACGATC ((((((....)))))) are -43.9 kcal/mol and 52.2 °C.
GATCGTCGCTACGATC ((((((....)))))): the folding enthalpy in data set [1] was -41.6 kcal/mol. Besides, the Tm in data set [2] came out at 55 °C.
Take GATCGTCGGTACGATC ((((((....)))))): the folding enthalpy in data set [1] is -27.3 kcal/mol. Further, the Tm in data set [2] came out at 53.8 °C.
The like results for GATCGTCGTAACGATC ((((((....)))))) were, in that order, -48.4 kcal/mol and 57.1 °C.
On the same counts, the results for GATCGTCTCACGATC ((((((...)))))) are -40.6 kcal/mol and 57.4 °C.
The like results for GATCGTCTGACGATC ((((((...)))))) were, in that order, -51.7 kcal/mol and 54 °C.
Turning to GATCGTCTTACGATC ((((((...)))))), the folding enthalpy in data set [1] is -34.8 kcal/mol. Moreover, the Tm in data set [2] amounted to 57.1 °C.
As for GATCGTGACAACGATC ((((((....)))))), the folding enthalpy in data set [1] was -38.4 kcal/mol. Also, the Tm in data set [2] is 63.5 °C.
The like results for GATCGTGAGAACGATC ((((((....)))))) were, in that order, -31.5 kcal/mol and 59.3 °C.
On the same counts, the results for GATCGTGAGTACGATC ((((((....)))))) are -31.4 kcal/mol and 54 °C.
The like results for GATCGTGCAGACGATC ((((((....)))))) were, in that order, -40.9 kcal/mol and 58.9 °C.
In the case of GATCGTGCTAACGATC ((((((....)))))), the folding enthalpy in data set [1] was -37.7 kcal/mol. Further, in data set [2], the Tm was determined as 66.3 °C.
The like results for GATCGTGGACACGATC ((((((....)))))) were, in that order, -40.2 kcal/mol and 65.6 °C.
On the same counts, the results for GATCGTGGCGACGATC ((((((....)))))) are -29.9 kcal/mol and 61.4 °C.
On to GATCGTGGTCACGATC ((((((....)))))), for which, in data set [1], the folding enthalpy is -41.9 kcal/mol. Besides, the Tm in data set [2] was determined as 57.7 °C.
GATCGTGTGAACGATC ((((((....)))))): in data set [1], the folding enthalpy was -39.2 kcal/mol. The Tm in data set [2] came out at 62.7 °C.
On the same counts, the results for GATCGTGTGGACGATC ((((((....)))))) are -38 kcal/mol and 55.7 °C.
With GATCGTTAACACGATC ((((((....)))))), the folding enthalpy in data set [1] is -37.9 kcal/mol. Also, the Tm in data set [2] was determined as 52.3 °C.
The like results for GATCGTTACAACGATC ((((((....)))))) were, in that order, -39 kcal/mol and 57.3 °C.
On the same counts, the results for GATCGTTACGACGATC ((((((....)))))) are -39.9 kcal/mol and 57.1 °C.
The like results for GATCGTTATAACGATC ((((((....)))))) were, in that order, -40.1 kcal/mol and 56.7 °C.
Turning to GATCGTTATTACGATC ((((((....)))))), in data set [1], the folding enthalpy is -39.8 kcal/mol. For the same sequence, the Tm in data set [2] was 56.1 °C.
The like results for GATCGTTCAAACGATC ((((((....)))))) were, in that order, -42.7 kcal/mol and 55 °C.
As to GATCGTTCAACGATC ((((((...)))))), the folding enthalpy in data set [1] is -42 kcal/mol. For the same sequence, in data set [2], the Tm is 55.5 °C.
The like results for GATCGTTCAGACGATC ((((((....)))))) were, in that order, -38.9 kcal/mol and 55.6 °C.
On the same counts, the results for GATCGTTCCGACGATC ((((((....)))))) are -40.9 kcal/mol and 56.1 °C.
On the same counts, the results for GATCGTTCTAACGATC ((((((....)))))) are -39.7 kcal/mol and 57.3 °C.
GATCGTTCTGACGATC ((((((....)))))): in data set [1], the folding enthalpy is -44.4 kcal/mol. In addition, the Tm in data set [2] came to 55.5 °C.
On the same counts, the results for GATCGTTCTTACGATC ((((((....)))))) are -40.6 kcal/mol and 56.3 °C.
The like results for GATCGTTGTGACGATC ((((((....)))))) were, in that order, -41 kcal/mol and 60.2 °C.
On the same counts, the results for GATCGTTTACACGATC ((((((....)))))) are -45.4 kcal/mol and 53.8 °C.
Consider GATCGTTTATACGATC ((((((....)))))), for which the folding enthalpy in data set [1] was -38.7 kcal/mol. In data set [2], the Tm was determined as 57.5 °C.
The like results for GATCGTTTGTACGATC ((((((....)))))) were, in that order, -37.3 kcal/mol and 56 °C.
